Test results taken from ChEMBL document CHEMBL1131514, “A novel series of 6-methoxy-1H-benzotriazole-5-carboxamide derivatives with dual antiemetic and gastroprokinetic activities” (1998).

Tests used:
[1] = system: Canis familiaris; experiment: Tested in vivo for effective dose required for suppression of apomorphine-induced emesis in dog […]; assay type: functional; conditions: Canis lupus familiaris
[2] = system: Rattus norvegicus; experiment: Compound was tested for its effect on the gastric emptying rate of phenol red semisolid meal through the stomach at oral dose of 3.0 mg/kg in rats.; assay type: functional
How it was run: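 Rats dosed orally at 3.0 mg/kg, with a 0.5% tragacanth control group. Gastric emptying of a phenol red semisolid meal was measured and expressed as percentage enhancement relative to the control group mean. Significance was tested against control.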

[3] = system: Canis familiaris; experiment: Antiemetic activity was evaluated in vivo by the suppression of apomorphine-induced emesis in dogs at oral dose of 1.0 mg/kg; assay type: functional, Canis lupus familiaris

Compound: CCN1CCCCCC(NC(=O)c2cc3[nH]nnc3cc2OC)C1 (stereo unspecified)
- ED50 [1]: 0.19 mg/kg
- Gastric emptying [2]: 21%
- Antiemetic activity [3]: 100%

Compound: CCN1CCCCC(NC(=O)c2cc3nnn(C)c3cc2OC)C1 (stereo unspecified)
- Gastric emptying [2]: 49%
- Antiemetic activity [3]: 77%

Compound: COc1cc2[nH]nnc2cc1C(=O)NC1CCCCN(C(C)C)C1 (stereo unspecified)
- Gastric emptying [2]: 31%
- Antiemetic activity [3]: 15%

Compound: CCCN1CCCCC(NC(=O)c2cc3[nH]nnc3cc2OC)C1 (stereo unspecified)
- Gastric emptying [2]: 17%
- Antiemetic activity [3]: 63%

Compound: CCOc1cc2[nH]nnc2cc1C(=O)NC1CCCCN(CC)C1 (stereo unspecified)
- Gastric emptying [2]: 18%
- Antiemetic activity [3]: 15%

Compound: CCN1CCCCCCC(NC(=O)c2cc3[nH]nnc3cc2OC)C1 (stereo unspecified)
- ED50 [1]: 0.1 mg/kg
- Gastric emptying [2]: 46%
- Antiemetic activity [3]: 100%

Compound: COc1cc2[nH]nnc2cc1C(=O)NC1CCCCN(C)C1 (stereo unspecified)
- Gastric emptying [2]: 20%
- Antiemetic activity [3]: 46%

Compound: CCN1CCCCC(NC(=O)c2ccc3[nH]nnc3c2OC)C1 (stereo unspecified)
- Gastric emptying [2]: 11%
- Antiemetic activity [3]: 50%

Compound: CCN1CCCCC(NC(=O)c2cc3nnn(C(C)C)c3cc2OC)C1 (stereo unspecified)
- Gastric emptying [2]: 16%
- Antiemetic activity [3]: 94%

Compound: CCN1CCCCC(NC(=O)c2cc3[nH]nnc3cc2OC)C1 (stereo unspecified)
- ED50 [1]: 0.08 mg/kg
- Gastric emptying [2]: 28%
- Antiemetic activity [3]: 100%

Compound: O=c1[nH]c2ccccc2n1CCCN1CCC(n2c(=O)[nH]c3cc(Cl)ccc32)CC1 [DOMPERIDONE]
- ED50 [1]: 0.02 mg/kg
- Gastric emptying [2]: 0%
- Antiemetic activity [3]: 100%

Compound: CCN1CCCCCCCC(NC(=O)c2cc3[nH]nnc3cc2OC)C1 (stereo unspecified)
- Gastric emptying [2]: 31%
- Antiemetic activity [3]: 22%

Compound: CCN1CCCC(NC(=O)c2cc3[nH]nnc3cc2OC)C1 (stereo unspecified)
- Antiemetic activity [3]: 31%

Compound: CCCn1nnc2cc(C(=O)NC3CCCCN(CC)C3)c(OC)cc21 (stereo unspecified)
- Gastric emptying [2]: 29%
- Antiemetic activity [3]: 89%

Compound: CCN1CCCCC(NC(=O)c2cc3nnn(CC4CC4)c3cc2OC)C1 (stereo unspecified)
- Gastric emptying [2]: 34%
- Antiemetic activity [3]: 74%

Compound: CCN1CCCCC(NC(=O)c2cc3nnn(CC)c3cc2OC)C1 (stereo unspecified)
- Gastric emptying [2]: 31%
- Antiemetic activity [3]: 89%

Compound: CCOc1cc(N)c(Cl)cc1C(=O)NCC1CN(Cc2ccc(F)cc2)CCO1 (stereo unspecified) [MOSAPRIDE]
- ED50 [1]: > 10 mg/kg
- Gastric emptying [2]: 70%
- Antiemetic activity [3]: 8%

Compound: CCN(CC)CCNC(=O)c1cc(Cl)c(N)cc1OC [METOCLOPRAMIDE]
- ED50 [1]: 0.45 mg/kg
- Gastric emptying [2]: 39%
- Antiemetic activity [3]: 86%
